# Experimental data taken from ChEMBL document CHEMBL3603780, “Discovery of thieno[3,2-c]pyridin-4-amines as novel Bruton's tyrosine kinase (BTK) inhibitors” (Bioorg Med Chem, 2015).
# Tests used:
# [1] = molecular target: Tyrosine-protein kinase BTK (Homo sapiens, UniProt Q06187); experiment: Inhibition of human recombinant BTK incubated for 5 mins by HTRF kinase assay
# [2] = molecular target: T1, Tyrosine-protein kinase JAK3 (Homo sapiens, UniProt P52333); experiment: Inhibition of JAK3 (unknown origin) using poly (Glu-Tyr, 4:1) substrate incubated for 60 mins by ELISA method
# T1 sequence (P52333 whole entry): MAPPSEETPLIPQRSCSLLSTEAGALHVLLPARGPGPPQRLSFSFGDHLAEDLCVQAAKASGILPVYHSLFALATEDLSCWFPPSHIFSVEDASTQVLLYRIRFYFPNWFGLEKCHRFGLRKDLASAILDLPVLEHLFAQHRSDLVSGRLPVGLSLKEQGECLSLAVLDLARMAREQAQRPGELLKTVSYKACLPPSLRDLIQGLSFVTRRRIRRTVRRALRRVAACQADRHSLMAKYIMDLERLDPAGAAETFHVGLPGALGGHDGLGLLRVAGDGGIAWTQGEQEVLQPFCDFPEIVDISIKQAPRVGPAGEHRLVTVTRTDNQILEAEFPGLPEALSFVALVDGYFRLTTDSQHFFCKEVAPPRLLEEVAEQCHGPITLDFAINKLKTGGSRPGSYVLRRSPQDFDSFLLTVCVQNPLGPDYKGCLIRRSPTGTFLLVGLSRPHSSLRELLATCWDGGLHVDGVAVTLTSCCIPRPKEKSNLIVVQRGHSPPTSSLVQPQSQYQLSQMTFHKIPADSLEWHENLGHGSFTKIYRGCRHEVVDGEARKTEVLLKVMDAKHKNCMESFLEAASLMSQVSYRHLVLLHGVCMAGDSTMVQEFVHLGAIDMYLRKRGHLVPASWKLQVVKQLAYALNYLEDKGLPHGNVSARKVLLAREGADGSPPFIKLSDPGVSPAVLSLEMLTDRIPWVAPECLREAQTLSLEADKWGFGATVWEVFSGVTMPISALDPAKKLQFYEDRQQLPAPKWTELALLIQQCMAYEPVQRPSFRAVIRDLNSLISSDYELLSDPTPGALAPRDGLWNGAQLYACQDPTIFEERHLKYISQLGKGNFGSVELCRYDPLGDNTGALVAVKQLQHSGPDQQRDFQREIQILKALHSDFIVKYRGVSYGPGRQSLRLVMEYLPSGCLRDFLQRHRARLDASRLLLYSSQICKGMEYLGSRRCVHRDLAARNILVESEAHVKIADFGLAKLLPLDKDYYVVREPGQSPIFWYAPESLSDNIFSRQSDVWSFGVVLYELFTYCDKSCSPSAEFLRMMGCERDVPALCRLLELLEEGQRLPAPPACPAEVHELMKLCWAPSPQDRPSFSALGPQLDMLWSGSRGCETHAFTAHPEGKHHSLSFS
# Method in brief: (§1)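 ELISA on wells precoated overnight at 37 °C with 0.2 mg/mL poly(Glu-Tyr, 4:1). Kinase and 0.01 mmol/L ATP in reaction medium, plus inhibitor at various concentrations in 1% DMSO, were reacted for 60 min at 37 °C. Anti-phosphotyrosine antibody and HRP anti-mouse IgG followed, with TMB read-out stopped by 2 M H2SO4 and OD at 450 nm. IC50 came from regression of concentration/inhibition data.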
# [3] = molecular target: Vascular endothelial growth factor receptor 2 (Homo sapiens, UniProt P35968); experiment: Inhibition of KDR (unknown origin) using poly (Glu-Tyr, 4:1) substrate incubated for 60 mins by ELISA method; method in brief: as §1
# [4] = molecular target: Hepatocyte growth factor receptor (Homo sapiens, UniProt P08581); experiment: Inhibition of c-MET (unknown origin) using poly (Glu-Tyr, 4:1) substrate incubated for 60 mins by ELISA method; method in brief: as §1
# [5] = molecular target: Tyrosine-protein kinase JAK2 (Homo sapiens, UniProt O60674); experiment: Inhibition of JAK2 (unknown origin) using poly (Glu-Tyr, 4:1) substrate incubated for 60 mins by ELISA method; method in brief: as §1
# [6] = Cmax in Sprague-Dawley rat at 2.5 mg/kg, iv by LC-MS/MS method; assay type: ADME, organism-based; design: dose 2.5 mg/kg, route intravenous; conditions: in vivo
# Method in brief: (§2)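 Male SD rats, 3 per route (180-240 g), dosed 2.5 mg/kg iv or 10 mg/kg po at 5 mL/kg. Blood was sampled from 2 min to 24 h, centrifuged at 4000 rpm for 5 min at 4 °C and protein-precipitated. Plasma was quantified by LC/MS/MS in SRM mode with an internal standard. PK parameters came from noncompartmental analysis.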
# [7] = AUC (0 to t) in Sprague-Dawley rat at 2.5 mg/kg, iv by LC-MS/MS method; assay type: ADME, organism-based; conditions: in vivo; method in brief: as §2
# [8] = Apparent volume of distribution in Sprague-Dawley rat at 2.5 mg/kg, iv by LC-MS/MS method; assay type: ADME, organism-based; conditions: in vivo, read-out: Vz; method in brief: as §2
# [9] = Clearance in Sprague-Dawley rat at 2.5 mg/kg, iv by LC-MS/MS method; assay type: ADME, organism-based; conditions: in vivo; method in brief: as §2
# [10] = Mean residence time in Sprague-Dawley rat at 2.5 mg/kg, iv by LC-MS/MS method; assay type: ADME, organism-based; conditions: in vivo; method in brief: as §2
# [11] = Half life in Sprague-Dawley rat at 2.5 mg/kg, iv by LC-MS/MS method; assay type: ADME, organism-based; conditions: in vivo; method in brief: as §2
# [12] = Tmax in Sprague-Dawley rat at 2.5 mg/kg, iv by LC-MS/MS method; assay type: ADME, organism-based; conditions: in vivo; method in brief: as §2
# [13] = Cmax in Sprague-Dawley rat at 10 mg/kg, po by LC-MS/MS method; assay type: ADME, organism-based; design: dose 10 mg/kg, route oral; conditions: in vivo; method in brief: as §2
# [14] = AUC (0 to t) in Sprague-Dawley rat at 10 mg/kg, po by LC-MS/MS method; assay type: ADME, organism-based; conditions: in vivo; method in brief: as §2
# Rattus norvegicus = experiment: Apparent volume of distribution in Sprague-Dawley rat at 10 mg/kg, po by LC-MS/MS method; assay type: ADME, organism-based; conditions: in vivo; method in brief: as §2
# [15] = Clearance in Sprague-Dawley rat at 10 mg/kg, po by LC-MS/MS method; assay type: ADME, organism-based; conditions: in vivo; method in brief: as §2
# [16] = Mean residence time in Sprague-Dawley rat at 10 mg/kg, po by LC-MS/MS method; assay type: ADME, organism-based; conditions: in vivo; method in brief: as §2
# [17] = Half life in Sprague-Dawley rat at 10 mg/kg, po by LC-MS/MS method; assay type: ADME, organism-based; conditions: in vivo; method in brief: as §2
# [18] = Tmax in Sprague-Dawley rat at 10 mg/kg, po by LC-MS/MS method; assay type: ADME, organism-based; conditions: in vivo; method in brief: as §2
# [19] = Oral bioavailability in Sprague-Dawley rat at 10 mg/kg by LC-MS/MS method; assay type: ADME, organism-based; conditions: in vivo; method in brief: as §2
# Sequence of Tyrosine-protein kinase BTK (Q06187 whole entry): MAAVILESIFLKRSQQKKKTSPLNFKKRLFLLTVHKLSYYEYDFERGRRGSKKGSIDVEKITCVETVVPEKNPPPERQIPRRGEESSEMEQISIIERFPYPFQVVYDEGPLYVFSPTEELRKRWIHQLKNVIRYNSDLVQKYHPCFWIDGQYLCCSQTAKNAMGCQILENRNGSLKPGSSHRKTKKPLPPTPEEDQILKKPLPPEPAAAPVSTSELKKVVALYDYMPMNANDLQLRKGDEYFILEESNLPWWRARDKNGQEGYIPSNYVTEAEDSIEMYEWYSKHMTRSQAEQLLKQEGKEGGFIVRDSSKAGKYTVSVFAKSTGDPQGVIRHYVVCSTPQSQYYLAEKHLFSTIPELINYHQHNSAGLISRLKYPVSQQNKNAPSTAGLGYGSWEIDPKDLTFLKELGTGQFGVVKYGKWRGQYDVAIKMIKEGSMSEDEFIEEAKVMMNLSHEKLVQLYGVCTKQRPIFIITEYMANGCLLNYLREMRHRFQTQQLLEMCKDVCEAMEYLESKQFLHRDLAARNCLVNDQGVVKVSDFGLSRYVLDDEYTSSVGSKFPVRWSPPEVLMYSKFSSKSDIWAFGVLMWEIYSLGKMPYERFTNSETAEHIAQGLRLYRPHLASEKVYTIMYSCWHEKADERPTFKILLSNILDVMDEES
# Sequence of Tyrosine-protein kinase JAK2 (O60674 whole entry): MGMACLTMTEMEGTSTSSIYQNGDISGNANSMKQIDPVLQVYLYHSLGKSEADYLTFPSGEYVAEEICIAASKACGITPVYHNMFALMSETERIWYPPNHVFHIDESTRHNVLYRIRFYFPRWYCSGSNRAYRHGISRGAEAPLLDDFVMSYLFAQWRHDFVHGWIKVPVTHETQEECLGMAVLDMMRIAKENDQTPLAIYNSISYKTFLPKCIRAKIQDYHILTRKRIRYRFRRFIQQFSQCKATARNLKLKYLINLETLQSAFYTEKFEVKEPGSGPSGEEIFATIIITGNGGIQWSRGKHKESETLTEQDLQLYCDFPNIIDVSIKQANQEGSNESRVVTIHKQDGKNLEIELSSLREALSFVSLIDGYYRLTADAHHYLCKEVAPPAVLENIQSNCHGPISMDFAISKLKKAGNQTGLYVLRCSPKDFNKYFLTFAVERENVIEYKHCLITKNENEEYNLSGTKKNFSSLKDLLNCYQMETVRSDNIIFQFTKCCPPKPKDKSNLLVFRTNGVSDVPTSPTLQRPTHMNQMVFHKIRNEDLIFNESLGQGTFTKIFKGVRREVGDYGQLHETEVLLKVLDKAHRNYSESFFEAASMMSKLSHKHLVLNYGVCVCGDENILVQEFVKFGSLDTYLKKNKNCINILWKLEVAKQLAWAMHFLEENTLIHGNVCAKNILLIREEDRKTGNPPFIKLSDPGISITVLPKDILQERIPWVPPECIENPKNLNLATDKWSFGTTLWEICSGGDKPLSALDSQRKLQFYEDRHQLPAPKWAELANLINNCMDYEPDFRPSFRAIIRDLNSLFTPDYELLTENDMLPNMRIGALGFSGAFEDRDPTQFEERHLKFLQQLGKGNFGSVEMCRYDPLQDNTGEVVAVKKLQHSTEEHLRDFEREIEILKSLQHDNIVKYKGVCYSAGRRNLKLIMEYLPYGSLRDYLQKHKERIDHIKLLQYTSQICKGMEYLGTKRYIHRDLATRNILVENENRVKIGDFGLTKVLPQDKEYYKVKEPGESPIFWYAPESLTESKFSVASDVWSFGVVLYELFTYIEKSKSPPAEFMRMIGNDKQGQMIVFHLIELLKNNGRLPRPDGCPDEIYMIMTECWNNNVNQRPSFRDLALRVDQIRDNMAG
# Sequence of Vascular endothelial growth factor receptor 2 (P35968 whole entry): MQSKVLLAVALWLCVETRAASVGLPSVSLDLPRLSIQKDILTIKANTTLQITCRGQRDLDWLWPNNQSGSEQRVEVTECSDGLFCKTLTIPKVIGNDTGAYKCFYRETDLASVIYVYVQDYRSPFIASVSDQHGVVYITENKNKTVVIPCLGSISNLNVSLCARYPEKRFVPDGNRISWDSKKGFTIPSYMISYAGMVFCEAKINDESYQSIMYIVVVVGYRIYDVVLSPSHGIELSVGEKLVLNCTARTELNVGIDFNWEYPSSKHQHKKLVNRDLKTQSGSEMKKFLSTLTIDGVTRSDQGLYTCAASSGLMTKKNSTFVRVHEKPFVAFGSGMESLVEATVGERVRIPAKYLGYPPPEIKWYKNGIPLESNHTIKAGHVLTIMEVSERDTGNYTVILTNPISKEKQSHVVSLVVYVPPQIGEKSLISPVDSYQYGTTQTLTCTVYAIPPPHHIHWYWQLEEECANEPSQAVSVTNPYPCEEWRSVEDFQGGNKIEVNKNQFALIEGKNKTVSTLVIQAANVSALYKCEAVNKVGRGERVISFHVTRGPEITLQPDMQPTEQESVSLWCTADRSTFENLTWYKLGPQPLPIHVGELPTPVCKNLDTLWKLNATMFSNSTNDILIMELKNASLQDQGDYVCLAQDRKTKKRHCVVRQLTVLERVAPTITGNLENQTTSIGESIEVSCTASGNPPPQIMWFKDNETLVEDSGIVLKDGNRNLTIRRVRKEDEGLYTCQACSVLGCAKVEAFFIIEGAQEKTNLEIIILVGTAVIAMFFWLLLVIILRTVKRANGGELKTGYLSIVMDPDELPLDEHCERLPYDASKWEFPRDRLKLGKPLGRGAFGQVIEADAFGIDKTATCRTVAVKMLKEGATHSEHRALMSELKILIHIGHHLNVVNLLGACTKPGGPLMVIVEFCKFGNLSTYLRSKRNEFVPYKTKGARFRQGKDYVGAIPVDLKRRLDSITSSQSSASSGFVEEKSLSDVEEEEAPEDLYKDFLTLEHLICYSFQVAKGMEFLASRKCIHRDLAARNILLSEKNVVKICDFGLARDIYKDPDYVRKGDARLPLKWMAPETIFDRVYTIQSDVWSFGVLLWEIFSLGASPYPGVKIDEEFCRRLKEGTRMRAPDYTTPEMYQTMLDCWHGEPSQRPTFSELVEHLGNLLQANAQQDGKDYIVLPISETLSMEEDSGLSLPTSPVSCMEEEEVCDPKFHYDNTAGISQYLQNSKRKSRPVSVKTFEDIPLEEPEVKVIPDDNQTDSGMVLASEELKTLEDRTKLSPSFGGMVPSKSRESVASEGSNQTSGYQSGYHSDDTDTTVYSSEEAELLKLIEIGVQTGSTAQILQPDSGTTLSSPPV
# Sequence of Hepatocyte growth factor receptor (P08581 whole entry): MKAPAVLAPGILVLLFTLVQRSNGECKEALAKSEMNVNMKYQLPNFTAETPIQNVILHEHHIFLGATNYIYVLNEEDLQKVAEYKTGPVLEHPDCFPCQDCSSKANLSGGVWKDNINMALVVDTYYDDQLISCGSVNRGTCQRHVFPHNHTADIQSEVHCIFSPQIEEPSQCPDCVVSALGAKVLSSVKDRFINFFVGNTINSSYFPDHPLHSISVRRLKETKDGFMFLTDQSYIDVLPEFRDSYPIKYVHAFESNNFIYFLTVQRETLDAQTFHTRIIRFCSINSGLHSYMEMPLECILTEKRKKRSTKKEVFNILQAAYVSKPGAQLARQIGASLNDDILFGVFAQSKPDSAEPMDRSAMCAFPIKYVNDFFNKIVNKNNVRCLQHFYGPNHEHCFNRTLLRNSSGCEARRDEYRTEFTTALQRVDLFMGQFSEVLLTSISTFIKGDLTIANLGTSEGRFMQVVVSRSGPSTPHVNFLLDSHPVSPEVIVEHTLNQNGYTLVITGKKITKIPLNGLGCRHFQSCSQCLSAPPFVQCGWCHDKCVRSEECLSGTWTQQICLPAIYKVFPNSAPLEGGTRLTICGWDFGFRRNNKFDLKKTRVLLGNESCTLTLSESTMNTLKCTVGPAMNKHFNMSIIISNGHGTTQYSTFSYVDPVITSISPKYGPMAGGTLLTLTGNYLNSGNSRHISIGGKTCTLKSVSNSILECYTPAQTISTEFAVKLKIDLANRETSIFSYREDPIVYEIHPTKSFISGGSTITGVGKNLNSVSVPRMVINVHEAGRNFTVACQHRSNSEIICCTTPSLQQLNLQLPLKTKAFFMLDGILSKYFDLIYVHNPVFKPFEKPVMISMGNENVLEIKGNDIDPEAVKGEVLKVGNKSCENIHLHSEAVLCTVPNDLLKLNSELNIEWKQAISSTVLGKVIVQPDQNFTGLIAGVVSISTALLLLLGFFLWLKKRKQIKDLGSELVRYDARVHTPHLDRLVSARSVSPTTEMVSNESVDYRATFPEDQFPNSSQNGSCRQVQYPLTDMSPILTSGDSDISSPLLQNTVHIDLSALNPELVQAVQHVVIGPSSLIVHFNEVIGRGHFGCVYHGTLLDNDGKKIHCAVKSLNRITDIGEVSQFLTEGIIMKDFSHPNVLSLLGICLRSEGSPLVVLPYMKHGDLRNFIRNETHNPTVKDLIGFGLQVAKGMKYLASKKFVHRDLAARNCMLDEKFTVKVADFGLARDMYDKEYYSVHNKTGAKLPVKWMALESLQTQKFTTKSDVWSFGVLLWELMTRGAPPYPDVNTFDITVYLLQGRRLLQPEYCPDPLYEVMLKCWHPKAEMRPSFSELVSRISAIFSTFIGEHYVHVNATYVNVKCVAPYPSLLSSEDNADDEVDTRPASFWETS
compound,measurement,setting,value
COc1ccc2cc(-c3cnc(N)c4c(-c5ccc(Oc6ccccc6)cc5)csc34)ccc2c1,IC50,[1],> 10000 nM
Nc1ncc(-c2ccco2)c2scc(-c3ccc(Oc4ccccc4)cc3)c12,IC50,[1],767 nM
Nc1ncc(C2CC2)c2scc(-c3ccc(Oc4ccccc4)cc3)c12,IC50,[1],> 10000 nM
Nc1ncc(-c2ccccc2)c2scc(-c3ccc(Oc4ccccc4)cc3)c12,IC50,[1],> 10000 nM
Nc1ncc(-c2ccncc2)c2scc(-c3ccc(Oc4ccccc4)cc3)c12,IC50,[1],1950 nM
Nc1ncc(-c2ccc(N3CCOCC3)cc2)c2scc(-c3ccc(Oc4ccccc4)cc3)c12,IC50,[1],2300 nM
Nc1ncc(-c2ccc(Oc3ccccc3)cc2)c2scc(-c3ccc(Oc4ccccc4)cc3)c12,IC50,[1],> 10000 nM
CCCCc1cnc(N)c2c(-c3ccc(Oc4ccccc4)cc3)csc12,IC50,[1],> 10000 nM
Nc1ncc(-c2cn[nH]c2)c2scc(-c3ccc(Oc4ccccc4)cc3)c12,IC50,[1],1050 nM
Cn1cc(-c2cnc(N)c3c(-c4ccc(Oc5ccccc5)cc4)csc23)cn1,IC50,[1],107 nM
same,IC50,[2],> 10000 nM
same,IC50,[3],343 nM
same,IC50,[4],> 10000 nM
same,IC50,[5],> 10000 nM
CCn1cc(-c2cnc(N)c3c(-c4ccc(Oc5ccccc5)cc4)csc23)cn1,IC50,[1],176 nM
CCCCn1cc(-c2cnc(N)c3c(-c4ccc(Oc5ccccc5)cc4)csc23)cn1,IC50,[1],387 nM
Nc1ncc(-c2cnn(Cc3ccccc3)c2)c2scc(-c3ccc(Oc4ccccc4)cc3)c12,IC50,[1],699 nM
COCCCn1cc(-c2cnc(N)c3c(-c4ccc(Oc5ccccc5)cc4)csc23)cn1,IC50,[1],280 nM
CNC(=O)Cn1cc(-c2cnc(N)c3c(-c4ccc(Oc5ccccc5)cc4)csc23)cn1,IC50,[1],12.8 nM
same,IC50,[2],> 10000 nM
same,IC50,[3],284 nM
same,IC50,[4],> 10000 nM
same,IC50,[5],> 10000 nM
same,Cmax,[6],2550 ng/mL
same,AUC(0-t),[7],1460 ng·h/mL
same,Vd,[8],0.9 L/kg
same,clearance,[9],28.6 mL/min/kg
same,MRT,[10],25.8 min
same,half-life,[11],21.6 min
same,Tmax,[12],6.6 min
same,Cmax,[13],856 ng/mL
same,AUC(0-t),[14],1370 ng·h/mL
same,Vz,Rattus norvegicus,13.3206 L/kg
same,CL/F,[15],145 mL/min/kg
same,MRT,[16],88.8 min
same,half-life,[17],60.6 min
same,Tmax,[18],40.2 min
same,bioavailability,[19],23.4%
CN(C)S(=O)(=O)n1cc(-c2cnc(N)c3c(-c4ccc(Oc5ccccc5)cc4)csc23)cn1,IC50,[1],528 nM
CC(=O)n1cc(-c2cnc(N)c3c(-c4ccc(Oc5ccccc5)cc4)csc23)cn1,IC50,[1],454 nM
CNC(=O)Cn1cc(-c2cnc(N)c3c(-c4cccc(C(=O)Nc5ccccc5)c4)csc23)cn1,IC50,[1],291 nM
CNC(=O)Cn1cc(-c2cnc(N)c3c(-c4ccc(C(=O)Nc5ccccc5)cc4)csc23)cn1,IC50,[1],137 nM
Cn1cc(-c2cnc(N)c3c(-c4ccc(NC(=O)c5cccc(Cl)c5)cc4)csc23)cn1,IC50,[1],421 nM
CNC(=O)Cn1cc(-c2cnc(N)c3c(-c4ccc(NC(=O)c5cccc(Cl)c5)cc4)csc23)cn1,IC50,[1],409 nM
